Test results from PMC2704382 (Cell, 2009).

How the values were obtained:
AHPs = test: AHP cell proliferation assay; type: cell-based; details: 200 ng/ml in culture medium; cell numbers counted for 2 days; n=3
Method in brief: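 Adult hippocampal progenitors transduced 2 days with GFP-expressing lentivirus (control, DISC1 shRNA or WT-hDISC1), then FACS-sorted on GFP. 2×10^4 cells seeded per well in medium with recombinant Wnt3a (200 ng/ml) or vehicle. Cells counted each day for 2 days; n=3.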

GSK3β [1] = test: In vitro GSK3β kinase assay; type: biochemical; details: 2 µM protein
GSK3β [2] = type: binding; details: GST-tagged DISC1 fragments, purified His-tagged GSK3β, in vitro

| Molecule | Proliferation of AHPs (AHPs) | Inhibition of GSK3β autophosphorylation (GSK3β [1]) | Interaction with GSK3β (GSK3β [2]) |
| --- | --- | --- | --- |
| Wnt3a: recombinant Wnt3a protein (protein, UniProt P56704 19-352, looked up) Protein Wnt-3a: SYPIWWSLAVGPQYSSLGSQPILCASIPGLVPKQLRFCRNYVEIMPSVAEGIKIGIQECQHQFRGRRWNCTTVHDSLAIFGPVLDKATRESAFVHAIASAGVAFAVTRSCAEGTAAICGCSSRHQGSPGKGWKWGGCSEDIEFGGMVSREFADARENRPDARSAMNRHNNEAGRQAIASHMHLKCKCHGLSGSCEVKTCWWSQPDFRAIGDFLKDKYDSASEMVVEKHRESRGWVETLRPRYTYFKVPTERDLVYYEASPNFCEPNPETGSFGTRDRTCNVSSHGIDGCDLLCCGRGHNARAERRREKCRCVFHWCCYVSCQECTRVYDVHTCK | significantly stimulated |  |  |
| DISC1 356–595: GST-tagged DISC1 protein fragment spanning residues 356–595 (protein, left off: GST, end not stated, kept) LKLQKCQEKVVEDGDYDTAETLRQRLEELEQEKGRLSWALPSQQPALRSFLGYLAAQIQVALHGATQRAGSDDPEAPLEGQLRTTAQDSLPASITRRDWLIREKQRLQKEIEALQARMSALEAKEKRLSQELEEQEVLLRWPGCDLMALVAQMSPGQLQEVSKALGETLTSANQAPFQVEPPETLRSLRERTKSLNLAVRELTAQVCSGEKLCSSLRRRLSDLDTRLPALLEAKMLALSG |  | started to inhibit | strong interactions |
| DISC1 221–355: GST-tagged DISC1 protein fragment spanning 221–355 (protein, UniProt Q9NRI5 221-355, looked up, fragment, GST tag) GERGEAEGCPPSREAESHCQSPQEMGAKAASLDGPHEDPRCLSRPFSLLATRVSADLAQAARNSSRPERDMHSLPDMDPGSSSSLDPSLAGCGGDGSSGSGDAHSWDTLLRKWEPVLRDCLLRNRRQMEVISLRL |  | started to inhibit |  |
